Shown are actives, neighbours in structure and some others; about 4.5% of the full set was active somewhere.
OX1R antag-1 = blocks the human orexin 1 receptor; OX1R-expressing cells, FRET antagonist read-out; AID 485270; inhibition, % at 6.6 µM; 330,000 compounds, 1.8% hits; in the data active = inhibition mostly above about 38%, no sharp cut-off; inactive = mostly below about 40%;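 note: 0% = agonist challenge alone and 100% = reference antagonist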
OX1R antag-2 = antagonists of human orexin 1 receptor; 330,000 compounds, 0.43% hits; inhibition, % at 5 µM; O43613; CHO/OX1R cells, Fluo-8 calcium fluorescence, orexin A;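 active = inhibition above its plate's threshold, mean inhibition of all tested compounds on the plate plus 3 SD, cut at about 37% in these data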;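 note: 0% = orexin A challenge wells and 100% = SB-334867-A antagonist wells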
TAAR1 antag = human TAAR1 antagonism; Q96RJ0; inhibition, % at 3 µM; 360,000 compounds, 1.5% hits; CHO RD-HGA16 TAAR1, Fluo-8 calcium fluorescence, antagonist;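 active = inhibition above a per-plate cutoff, the mean inhibition of test compounds on that plate plus 3 SD, cut at about 49% in these data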;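 note: 0% = DMSO plus EC80 beta-PEA response and 100% = DMSO alone without agonist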
Target sequence (Q96RJ0 whole entry, looked up): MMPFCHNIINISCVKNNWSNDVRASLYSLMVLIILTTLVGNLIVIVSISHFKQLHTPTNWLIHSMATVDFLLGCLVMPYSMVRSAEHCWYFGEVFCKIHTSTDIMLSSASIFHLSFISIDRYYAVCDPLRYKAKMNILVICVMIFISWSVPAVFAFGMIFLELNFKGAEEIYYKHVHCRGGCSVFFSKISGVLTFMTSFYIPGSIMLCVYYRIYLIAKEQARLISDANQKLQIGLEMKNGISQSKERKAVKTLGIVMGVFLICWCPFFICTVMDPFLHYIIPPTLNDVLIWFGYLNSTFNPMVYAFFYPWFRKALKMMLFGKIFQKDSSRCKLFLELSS
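System: CHO RD-HGA16 cells bearing hTAAR1. Reagent: EC80 β-phenethylamine stimulus. Schedule: seeding 17-24 h prior, 75-min 37 °C, 30-min RT dye loading. Signal: Fluo-8 intracellular calcium dye fluorescence, real-time kinetic reads. Read-out: % inhibition from peak post-agonist over basal fluorescence ratio. Benchmarks: vehicle wells and EC80 agonist wells. Replicates: n of 1.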
TAAR1 agonist = agonists of human TAAR1; Q96RJ0; CHO RD-HGA16 TAAR1, Fluo-8 calcium fluorescence; vehicle wells 0%, saturating PEA agonist 100%; activation, % at 3 µM; 360,000 compounds, 0.99% hits;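 active = activation above the mean activation of all test compounds in the run plus 3 SD, cut at about 38% in these data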
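test system = CHO RD-HGA16 cells carrying human TAAR1 plus Gα16 | schedule = 17-24 h seeding, 75 min 37 °C dye, 30 min RT | compound dosing = 3 µM single concentration | control set = DMSO and PEA EC100 | replicates = n 1 | signal = Fluo-8 fluorescence, 5 s baseline then 140 s kinetic read | measure = percent activation vs PEA EC100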
GPR7 antagonist = antagonists of human GPR7 (neuropeptides B/W receptor 1). P48145. 290,000 compounds, 1.1% hits. inhibition, % at 4.4 µM. GPR7-expressing cells, fluorescence antagonist assay. AID 1861; in the data active = inhibition above about 16%, passing the limit was not always enough;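 note: cells stimulated with the agonist NPW; 0% = agonist with vehicle and 100% = vehicle without agonist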
Target sequence (P48145 whole entry, looked up): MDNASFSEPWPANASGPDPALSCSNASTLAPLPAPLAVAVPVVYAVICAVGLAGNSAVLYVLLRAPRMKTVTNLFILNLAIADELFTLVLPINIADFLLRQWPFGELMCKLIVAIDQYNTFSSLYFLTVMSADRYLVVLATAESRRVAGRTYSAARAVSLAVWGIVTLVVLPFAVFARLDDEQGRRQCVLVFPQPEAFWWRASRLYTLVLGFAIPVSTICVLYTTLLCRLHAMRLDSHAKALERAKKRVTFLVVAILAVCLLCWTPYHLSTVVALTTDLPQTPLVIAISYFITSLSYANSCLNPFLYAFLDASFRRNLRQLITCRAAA
CHO parental Ca = counter-screen: ATP calcium response change in parental CHO cells. parental CHO-K1, ATP-induced calcium, Fluo-8 fluorescence. inhibition, % at 5.6 µM. 330,000 compounds, 0.63% hits. AID 463079;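 active = inhibition above that plate's mean sample inhibition plus 3 SD, cut at about 26% in these data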;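 note: 0% = ATP-challenged DMSO wells and 100% = DMSO wells without ATP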
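Measured by: calcium-sensitive Fluo-8 fluorescence / Test system: CHO parental line / Controls: ATP-challenged DMSO wells low, unchallenged DMSO wells high / Measure: % inhibition / Compound: single nominal dose of 5.6 µM per compound / Replicates: single well per compound, no replicates / Reagent: ATP as calcium-mobilizing challenge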
Numbers without * were called inactive; . = no result shown.

SMILES | OX1R antag-1 | OX1R antag-2 | TAAR1 antag | TAAR1 agonist | GPR7 antagonist | CHO parental Ca
Cn1nc(CC(=O)Nc2ccc3c(c2)OCCO3)c2ccccc2c1=O | 51 | 47* | 26 | 6 | 3 | 48*
CCCCN(CC)CCNC(=O)C1CCCN(S(=O)(=O)c2cccc3nsnc23)C1 (configuration not stated) | 37 | -22 | -3 | -1 | -10 | -19
CCCCN(C)CCNC(=O)C1CCN(S(=O)(=O)c2cccc3nsnc23)CC1 | 49* | -3 | -13 | 0 | -9 | -12
N#Cc1nc(-c2ccc(OCc3ccccc3)cc2)oc1NCc1cccnc1 | 61 | 45* | 6 | 0 | 18 | 54*
C[C@@H]1CN([C@H](C)CO)C(=O)CCCn2nncc2CO[C@H]1CN(C)C(=O)c1ccc2ccn(C)c2c1 | . | . | -12 | 1 | . | .
CCOC(=O)c1cc(C)sc1NC(=O)CN1CCN(C(=O)c2ccco2)CC1 | 7 | 53* | 35 | 42* | -22 | 87*
COc1cc(CNCCc2c[nH]c3ccccc23)ccc1OCc1ccccc1F | 7 | 12 | -16 | 9 | 24 | 6
Clc1ccc2c(c1)-c1nnc(Br)n1-c1ccccc1S2 | 60* | 20 | 9 | 8 | -2 | 2
O=C(O)c1ccccc1Nc1ccc([N+](=O)[O-])c2nonc12 | 34* | 10 | . | . | -5 | 14
O=C(NCc1ccccc1)C1c2ccccc2OCC(=O)N1Cc1cccnc1 (configuration not stated) | . | . | 1 | 0 | . | .
CCOc1ccc(-c2c[n+]3c(n2-c2ccccc2)CCCCC3)cc1 | 12 | -19 | 2 | 3 | 25* | 3
COc1cc(/C=N/Nc2nncn2/N=C/c2ccc(O)c(OC)c2)ccc1O | 68* | -15 | 6 | 5 | 0 | -11
O=C(Nc1ccccc1)C1Cc2ccccc2CN1C(=O)c1ccco1 (configuration not stated) | 11 | -26 | -5 | 0 | 5 | -23
CC(=O)c1cc(F)ccc1OCC(=O)N1CCCc2ccccc21 | 6 | -17 | 16 | 9 | -14 | -13
O=C(NCC(c1ccco1)N1CCc2ccccc2C1)c1cccc(Br)c1 (configuration not stated) | 33 | -31 | -1 | 38* | . | -26
Cc1ccc(-n2cc(CN3CCC(CO)(Cc4ccccc4)CC3)cn2)cc1 | 11 | -29 | 19 | 5 | 20* | -18
COc1ccc(C(=O)Nc2cccc3cccnc23)cc1OC | 49* | -15 | -5 | 8 | 0 | -15
CC1(C(=O)N2CCCCC2)CCN1C(=O)Cc1ccc(-c2ccccc2)cc1 (configuration not stated) | . | . | -10 | 5 | . | .
CCN(CC)C(=O)C1=C(C)N(CCC2=CCCCC2)C(=O)C(CC(=O)NCCN2CCOCC2)C1 (configuration not stated) | . | . | -13 | 3 | . | .
COc1ccc(-[n+]2c(C)cc(/C=C3\Sc4ccccc4N3C)cc2C)cc1 | 56* | 31 | 62* | 32 | 31* | 46*
CC(=O)N1c2ccc(S(=O)(=O)N3CCCCC3)cc2CC1C(=O)NCc1cccc(Cl)c1 (configuration not stated) | 17 | -13 | -6 | 7 | 2 | -11
C/C=C1\NC(=O)[C@H](CC(N)=O)N(C)C(=O)C([C@@H](C)O)NC(=O)C(CCCc2ccc(OC)cc2)NC(=O)[C@H](C(C)C)NC(=O)/C(=C\C)NC(=O)[C@H](O)[C@@H](C[C@@H](O)CCCCCCC)NC(=O)[C@H](C)NC(=O)CN(C)C(=O)[C@H](CCC(N)=O)NC1=O (some centres not stated) | . | . | 11 | 3 | . | .
Cc1csc(SCC(=O)c2cc(C)n(Cc3cccs3)c2C)n1 | 57 | 6 | 35 | 6 | 6 | 42*
CC(=O)N1N=C(c2cccc(NS(C)(=O)=O)c2)CC1c1cccs1 (configuration not stated) | 10 | -15 | 0 | 3 | -11 | -13
CC(C)(C)C(=O)/C(=C\c1ccc([N+](=O)[O-])cc1)n1cncn1 | 101* | 14 | . | . | 17 | 23
SMILES | OX1R antag-1 | OX1R antag-2 | TAAR1 antag | TAAR1 agonist | GPR7 antagonist | CHO parental Ca
Cc1ccccc1Cn1c(O)c(N=NC(=S)Nc2ccccc2F)c2ccccc21 | 2 | -37 | 11 | -1 | -15 | -3
COc1ccc(-c2[nH]ncc2-c2cscn2)c(O)c1 | 8 | -1 | 17 | 1 | 5 | -10
CC1(C(=O)Nc2cnc3ccccc3c2)CCN1Cc1ccc2ccccc2c1 (configuration not stated) | . | . | 41 | 3 | . | .
COc1ccccc1N(CC(=O)NCCSCc1ccccc1)S(=O)(=O)c1ccc(C)cc1 | 40 | 10 | 47 | -1 | -7 | -12
O=C(CNC(=O)c1ccccc1)NCC(=O)OCC(=O)c1ccc([N+](=O)[O-])cc1 | 54* | -5 | 13 | 5 | -1 | -4
Cc1ccc(S(=O)(=O)NCCOc2nc(N(C)C)nc(N3CCOCC3)n2)cc1 | 48* | -1 | 6 | 9 | -9 | -23
Cc1ccc(S(=O)(=O)/N=C2/NC(=O)/C(=C\c3ccco3)S2)cc1 | 41 | -12 | -8 | 6 | -4 | -19
Cc1ccc2[nH]c3c(N4CCc5ccccc5C4)ncnc3c2c1 | 82* | 51* | 36 | 13 | 13 | 64*
CC(C)=CCc1cc(-c2oc3cc(O)cc(O)c3c(=O)c2O)ccc1O | 10 | 10 | 6 | 0 | . | 17
O=C1CCCC/C=C\C[C@H](CC(=O)N(CCO)Cc2ccccc2)C(=O)NC[C@H](c2ccccc2)O1 | 9 | -13 | -5 | 4 | . | -6
O=C(Nc1cccc(-c2nc3ncccc3o2)c1)c1ccccc1 | 56* | -10 | 23 | 8 | -21 | -22
CCn1c(C)nc2cc(-c3nnc(-c4c(-c5ccccc5)noc4C)o3)ccc21 | 45* | 13 | 10 | 16 | -15 | 37*
Cc1ccc(SC[C@H](Cc2ccccc2)N2CCN(CC(C)C)CCC2=O)cc1 | 7 | -18 | 36 | 11 | . | -31
CCOc1ccccc1N(C)C(=O)c1ccc2c(=O)n3c(nc2c1)CCCCC3 | -2 | -17 | 3 | 1 | 11 | -15
COC(=O)C1=C(C)N(Cc2ccccc2)C(=NCc2cccc(C(F)(F)F)c2)N[C@H]1c1cccc(C(F)(F)F)c1 | 2 | 18 | . | . | . | 10
Cc1cc(C(=O)CN2C(=O)NC3(CCCc4sccc43)C2=O)c(C)n1-c1ccc(Cl)cc1 (configuration not stated) | 50* | 4 | -4 | 3 | -11 | -10
Cc1ccc(NC(=O)CCNC(=O)N2CC(=O)Nc3ccccc32)cc1Cl | . | . | 0 | 0 | . | .
Cc1cc(NC(=O)Nc2ccc(Cl)c(Cl)c2)no1 | 29 | 41 | 3 | 17 | . | 82*
Cc1cc(F)ccc1S(=O)(=O)Nc1ccccc1C(=O)Nc1ccccc1-c1nc2ccccc2[nH]1 | 20 | 9 | . | . | -3 | 30*
O=C(Nc1nc2ccccc2s1)c1ccccc1 | 10 | -20 | 16 | 0 | -6 | -10
Cc1ccc(S(=O)(=O)/N=C2/NC(=O)/C(=C/c3ccncc3)S2)cc1 | 6 | -9 | 13 | 0 | 0 | -10
Cc1nn(-c2cccc([N+](=O)[O-])c2)c(N)c1-c1ccccc1 | 41* | -23 | -2 | 1 | 4 | -2

Screening data (PubChem BioAssay)
